# Compound activity from PubChem.
# An excerpt weighted towards active compounds, which were near 0.96% of everything screened.
# RPL19A TOR yeast = modulators of TOR pathway RPL19A-GFP in S. cerevisiae. S. cerevisiae RPL19A-GFP strain, flow cytometry, 3 h; stronger effect = lower value. percent response vs DMSO, % at 10 µM. 330,000 compounds, 0.3% hits. AID 2025;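 active = percent response vs DMSO below 50%; inconclusive = fewer than 70 events counted for the yeast strain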;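 also: median channel GFP fluorescence of the barcoded RPL19A-GFP strain; ratio of sample median GFP to plate DMSO average so 100% = DMSO; lower means less RPL19A-GFP as with rapamycin TOR inhibition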
# T cell modulator = T cell immune modulators affecting CD8 T cell-vesicle binding | response (vesicle binding), % at 7 µM | AID 2052 | 330,000 compounds, 0.068% hits | 2C CD8+ T cell-vesicle binding, flow cytometry; stronger effect = lower value;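 active = response, share of CD8 T cells binding vesicles, and their 90th percentile fluorescence all below set limits, cut at about 80% in these data, passing the limit was not always enough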;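 also: values below 100% mean blocked vesicle binding to the CD8+ T cells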
#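 Also added: QL9-peptide-loaded Drosophila micro-vesicles bearing Ld, ICAM-1 and B7-1; Test system: purified 2C TCR transgenic mouse naive CD8+ T cells; Measured by: cytometric PE anti-B7-1 and Alexa647 anti-CD8 signals after 1% paraformaldehyde fixation; Timing: binding step 1.5 h, 37 °C, antibody labelling 20 min, ice.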
# CIT2-GFP yeast = alters CIT2-GFP fluorescence in TOR pathway yeast screen; S. cerevisiae CIT2-GFP strain, flow cytometry, 3 h; 100 means same as DMSO wells; GFP response vs DMSO, % at 10 µM; 320,000 compounds, 0.065% hits; AID 2029;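 active = GFP response relative to DMSO above a set limit, near the screen mean plus 3 SD, cut at about 150% in these data; inconclusive = Fewer than 70 cells measured for a yeast strain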;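 also: ratio of well median GFP fluorescence to mean of DMSO wells on the plate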
# MEP2-GFP yeast = yeast TOR pathway MEP2-GFP modulation; S. cerevisiae MEP2-GFP strain, flow cytometry GFP, 3 h; 100% = DMSO control level; GFP response vs DMSO, % at 10 µM; 330,000 compounds, 0.51% hits;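 active = GFP response versus DMSO above a set limit, roughly screen mean plus 3 SD, cut at about 180% in these data; inconclusive = fewer than 70 cells counted for a yeast strain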;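 also: median GFP fluorescence of the barcode-gated MEP2-GFP cells per well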
# LAP4 TOR yeast = modulators of TOR pathway LAP4-GFP in S. cerevisiae; S. cerevisiae LAP4-GFP multiplex, flow cytometry GFP, 3 h; median GFP as percent of DMSO wells; AID 2023; 320,000 compounds, 0.34% hits; GFP response vs DMSO, % at 10 µM;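 active = GFP response vs DMSO above a set limit, about the screen mean plus 3 SD, cut at about 150% in these data; inconclusive = under 70 cell events counted for the yeast strain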
# AGP1 TOR yeast = modulators of TOR pathway AGP1-GFP in S. cerevisiae | 320,000 compounds, 0.02% hits | GFP response vs DMSO, % at 10 µM | AID 2066 | S. cerevisiae AGP1-GFP multiplex flow cytometry, 3 h; GFP as percent of DMSO wells;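 active = GFP response relative to DMSO above a set limit, near screen average plus 3 SD, cut at about 150% in these data; inconclusive = fewer than 70 cells counted for the yeast strain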;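 also: median GFP channel fluorescence of the gated AGP1 strain per well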
# Starred values were filed as active, the others as inactive; i = inactive; ? = inconclusive; . = no result shown; [ ] = remark or other dose.
SMILES,RPL19A TOR yeast,T cell modulator,CIT2-GFP yeast,MEP2-GFP yeast,LAP4 TOR yeast,AGP1 TOR yeast
C=CCNC(=S)N/N=C(\C)c1cccc(OC)c1,106,239,100,217*,123,94
COc1ccc(OCc2nnc(SCC(=O)N3CCCc4ccccc43)n2-c2ccc(C)cc2)cc1,66,318,?,214*[may fluoresce violet],96,21
C/C(=N\NC(=O)COc1ccccc1-c1ccccc1)c1cccnc1,103,336,98,100,94,106
CCCCOc1cccc(C2/C(=C(/O)c3ccc4c(c3)CC(C)O4)C(=O)C(=O)N2CCN2CCOCC2)c1 (configuration not stated),101,572,101,107,90,100
CCCCOC(=O)c1ccc(N)cc1,99,103,82,96,93,88
NC(=O)c1cc2ccc(O)cc2oc1=NCc1ccccc1,47*[may fluoresce violet],531,?,149,91,.
O=C1Nc2ccc(Br)cc2/C1=C/C1CC=CCC1 (configuration not stated),79,166,97,91,192*,90
CSc1nc(C)c(Cc2ccccc2)c(=O)[nH]1,98,192,102,108,111,106
Cc1cc(C)c[n+](C(C)C(=O)c2ccc(Cl)cc2)c1 (configuration not stated),101,126,101,108,102,99
Cc1cnc(C(=O)NC(Cc2ccccc2)c2ccccc2)cn1 (configuration not stated),95,744,87,100,104,97
CCN(CC(O)Cn1c2ccccc2c2ccccc21)S(=O)(=O)c1ccc(F)cc1 (configuration not stated),104,295,110,152,153*,101
O=C(NC1CCCCC1)C1CCN(S(=O)(=O)c2cccs2)CC1,101,186,98,104,100,101
CC(=O)NC12CC3CC(C1)CC(C(=O)N1CCN(S(=O)(=O)c4cccc(C(F)(F)F)c4)CC1)(C3)C2,97,318,102,100,104,104
O=[N+]([O-])c1cc([N+](=O)[O-])c2cccnc2c1Oc1ccccc1O,87,414,87,89,150,94
CCN1CCN(c2ccc(S(=O)(=O)N3CCCCC3)cc2NC(=O)c2cccc(C)c2[N+](=O)[O-])CC1,99,49*,93,100,109,107
Cn1ccnc1SCC(=O)NC1CCCC1,101,214,96,99,89,92
O=C(CCN1C(=O)C2CC=C(Cl)CC2C1=O)NCc1ccccc1 (configuration not stated),?,232,?,206*[may fluoresce violet],?,?
O=C(Cn1cccc1C(=O)c1ccccc1)NCCCc1ccccc1,89,200,91,88,95,93
Cc1cc(C)c(S(=O)(=O)NCc2csc(C)n2)c(C)c1,105,153,96,110,95,95
Cc1ccc(S(=O)(=O)c2cc3c(=O)n4ccccc4nc3n(CCCN3CCOCC3)c2=N)cc1C,41*[may fluoresce violet],i,?,136,86,?
c1ccc(COc2ccc(OCCN3CCCCC3)cc2)cc1,103,81*,104,94,92,98
CC(Oc1ccc(Cl)cc1Cl)C(=O)NNC(=O)C(=O)N1CCCC1 (configuration not stated),104,498,101,96,97,99
COCCC(=O)N1CCC(Oc2ccc(C(=O)NCc3nccn3C)cc2)CC1,104,266,108,96,77,97
Cc1ccc2ccc(C(Nc3ccccn3)c3ccccc3)c(O)c2n1 (configuration not stated),90,470,89,93,108,96
COc1ccccc1C(=O)Nc1nsc(-c2ccccc2)n1,93,149,79,87,151*,83
CC1Cc2ccccc2N1C(=O)CCn1cccn1 (configuration not stated),99,640,108,95,78,101
COc1ccc2c(c1)C(c1ccc([N+](=O)[O-])cc1)=NNC(c1ccco1)=N2,98,0.0*,97,102,130,100
COC(=O)C1=C(C)NC(C)=C(C(=O)OC)C1c1ccc(-c2cccc([N+](=O)[O-])c2)o1,46*[may fluoresce violet],167,?,203*[may fluoresce violet],83,19
